ChEMBL document CHEMBL3588757, “Structure-based design, synthesis and biological testing of piperazine-linked bis-epipodophyllotoxin etoposide analogs” (Bioorg Med Chem, 2015)

How the values were obtained:
Assay type in all cases: functional
[1] = Cytotoxicity against human NCI-ADR-RES cells by SRB assay
Method in brief: (§1)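 NCI-60 panel screen; 5-dose testing giving GI50 per cell line, plus a single 10 µM one-dose test. Method details not given beyond the NCI screen.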

[2] = tested on: RPMI-8226; assay: Cytotoxicity against human RPMI8226 cells assessed as cell growth at 0.05 uM by SRB assay; settings: read-out: Activity
[3] = tested on: HOP-92; assay: Cytotoxicity against human HOP92 cells assessed as cell growth at 0.5 uM by SRB assay; settings: read-out: Activity
Method in brief: (§2)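 Measured in the NCI-60 human tumour cell line panel using five-dose testing. Growth was recorded at each dose for each cell line, and a GI50 was derived for each line.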

[4] = tested on: IGROV-1; assay: Cytotoxicity against human IGROV1 cells assessed as cell growth at 0.005 uM by SRB assay; settings: read-out: Activity; method in brief: as §2
[5] = tested on: NCI-H23; assay: Cytotoxicity against human NCI-H23 cells by SRB assay; method in brief: as §1
[6] = tested on: T47D; assay: Cytotoxicity against human T47D cells by SRB assay; method in brief: as §1
[7] = tested on: NCI-H23; assay: Cytotoxicity against human NCI-H23 cells assessed as cell growth at 50 uM by SRB assay; settings: read-out: Activity
[8] = tested on: KM12; assay: Cytotoxicity against human KM12 cells assessed as cell growth at 0.5 uM by SRB assay; settings: read-out: Activity
[9] = tested on: SW-620; assay: Cytotoxicity against human SW620 cells assessed as cell growth at 50 uM by SRB assay; settings: read-out: Activity
[10] = tested on: OVCAR-8; assay: Cytotoxicity against human OVCAR8 cells assessed as cell growth at 0.005 uM by SRB assay; settings: read-out: Activity
[11] = tested on: NCI-H522; assay: Cytotoxicity against human NCI-H522 cells assessed as cell growth at 0.5 uM by SRB assay; settings: read-out: Activity
[12] = tested on: UACC-257; assay: Cytotoxicity against human UACC257 cells by SRB assay; method in brief: as §1
[13] = tested on: NCI-H226; assay: Cytotoxicity against human NCI-H226 cells assessed as cell growth at 0.005 uM by SRB assay; settings: read-out: Activity
[14] = tested on: NCI-H460; assay: Cytotoxicity against human NCI-H460 cells assessed as cell growth at 0.005 uM by SRB assay; settings: read-out: Activity
[15] = tested on: SK-OV-3; assay: Cytotoxicity against human SKOV3 cells by SRB assay; method in brief: as §1
[16] = tested on: OVCAR-8; assay: Cytotoxicity against human OVCAR8 cells by SRB assay; method in brief: as §1
[17] = tested on: LOX IMVI; assay: Cytotoxicity against human LOXIMVI cells assessed as cell growth at 0.005 uM by SRB assay; settings: read-out: Activity
[18] = tested on: MDA-MB-468; assay: Cytotoxicity against human MDA-MB-468 cells by SRB assay; method in brief: as §1
[19] = tested on: HL-60(TB); assay: Cytotoxicity against human HL-60(TB) cells assessed as cell growth at 50 uM by SRB assay; settings: read-out: Activity; method in brief: as §2
[20] = tested on: SK-MEL-28; assay: Cytotoxicity against human SK-MEL-28 cells assessed as cell growth at 0.05 uM by SRB assay; settings: read-out: Activity
[21] = tested on: A549; assay: Cytotoxicity against human A549/ATCC cells assessed as cell growth at 0.05 uM by SRB assay; settings: read-out: Activity
[22] = tested on: M14; assay: Cytotoxicity against human M14 cells assessed as cell growth at 0.05 uM by SRB assay; settings: read-out: Activity
[23] = tested on: TK-10; assay: Cytotoxicity against human TK10 cells assessed as cell growth at 50 uM by SRB assay; settings: read-out: Activity
[24] = Cytotoxicity against human NCI-ADR-RES cells assessed as cell growth at 0.5 uM by SRB assay; settings: read-out: Activity
[25] = tested on: CAKI-1; assay: Cytotoxicity against human Caki1 cells by SRB assay
[26] = tested on: COLO 205; assay: Cytotoxicity against human COLO205 cells assessed as cell growth at 5 uM by SRB assay; settings: read-out: Activity
[27] = tested on: BT-549; assay: Cytotoxicity against human BT549 cells assessed as cell growth at 5 uM by SRB assay; settings: read-out: Activity
[28] = tested on: HOP-92; assay: Cytotoxicity against human HOP92 cells assessed as cell growth at 0.05 uM by SRB assay; settings: read-out: Activity; method in brief: as §2
[29] = tested on: SW-620; assay: Cytotoxicity against human SW620 cells assessed as cell growth at 5 uM by SRB assay; settings: read-out: Activity
[30] = tested on: UACC-257; assay: Cytotoxicity against human UACC257 cells assessed as cell growth at 50 uM by SRB assay; settings: read-out: Activity
[31] = tested on: A498; assay: Cytotoxicity against human A498 cells assessed as cell growth at 0.5 uM by SRB assay; settings: read-out: Activity
[32] = tested on: OVCAR-3; assay: Cytotoxicity against human OVCAR3 cells assessed as cell growth at 5 uM by SRB assay; settings: read-out: Activity
[33] = tested on: SF-295; assay: Cytotoxicity against human SF295 cells assessed as cell growth at 0.5 uM by SRB assay; settings: read-out: Activity
[34] = tested on: M14; assay: Cytotoxicity against human M14 cells by SRB assay; method in brief: as §1
[35] = tested on: SF-295; assay: Cytotoxicity against human SF295 cells assessed as cell growth at 5 uM by SRB assay; settings: read-out: Activity
[36] = tested on: IGROV-1; assay: Cytotoxicity against human IGROV1 cells by SRB assay; method in brief: as §1
[37] = Cytotoxicity against human Hs578T cells assessed as cell growth at 0.5 uM by SRB assay; settings: Hs-578T, read-out: Activity; method in brief: as §2
[38] = tested on: OVCAR-4; assay: Cytotoxicity against human OVCAR4 cells by SRB assay; method in brief: as §1
[39] = read-out: LC50 (the source's name)
[40] = read-out: pLC50 (the source's name) (converted)

## COc1cc([C@@H]2c3cc4c(cc3[C@@H](NC(=O)CN3CCN(CCCCCCN5CCN(CC(=O)N[C@@H]6c7cc8c(cc7[C@@H](c7cc(OC)c(O)c(OC)c7)[C@H]7C(=O)OC[C@@H]76)OCO8)CC5)CC3)[C@H]3COC(=O)[C@H]23)OCO4)cc(OC)c1O
[1]; read-out: GI50
  GI50: > 50 µM
[1]; [39]
  CC50: > 50 µM
[1]; read-out: TGI
  TGI: > 50 µM
[1]; read-out: pGI50 (converted)
  GI50: > 50.1 µM
[1]; [40]
  CC50: > 50.1 µM
[1]; read-out: pTGI
  TGI: > 50.1 µM
[2]
  growth at 0.05 µM: 86%
[3]
  growth at 0.5 µM: 69%
[4]
  growth at 0.005 µM: 111%
[5]; read-out: GI50
  GI50: 3.82 µM
[5]; [39]
  CC50: > 50 µM
[5]; read-out: TGI
  TGI: 38.6 µM
[5]; read-out: pGI50 (converted)
  GI50: 3.8 µM
[5]; [40]
  CC50: > 50.1 µM
[5]; read-out: pTGI (converted)
  TGI: 38.9 µM
[6]; read-out: GI50
  GI50: 2.01 µM
[6]; [39]
  CC50: > 50 µM
[6]; read-out: TGI
  TGI: > 50 µM
[6]; read-out: pGI50 (converted)
  GI50: 2 µM
[6]; [40]
  CC50: > 50.1 µM
[6]; read-out: pTGI (converted)
  TGI: > 50.1 µM
[7]
  growth at 50 µM: -6%
[8]
  growth at 0.5 µM: 81%
[9]
  growth at 50 µM: 4%
[10]
  growth at 0.005 µM: 110%
[11]
  growth at 0.5 µM: 75%
[12]; read-out: GI50
  GI50: 18.9 µM
[12]; [39]
  CC50: > 50 µM
[12]; read-out: TGI
  TGI: > 50 µM
[12]; read-out: pGI50 (converted)
  GI50: 19.1 µM
[12]; [40]
  CC50: > 50.1 µM
[12]; read-out: pTGI (converted)
  TGI: > 50.1 µM
[13]
  growth at 0.005 µM: 92%
[14]
  growth at 0.005 µM: 100%
[15]; read-out: GI50
  GI50: 3.87 µM
[15]; [39]
  CC50: > 50 µM
[15]; read-out: TGI
  TGI: > 50 µM
[15]; read-out: pGI50 (converted)
  GI50: 3.89 µM
[15]; [40]
  CC50: > 50.1 µM
[15]; read-out: pTGI (converted)
  TGI: > 50.1 µM
[16]; read-out: GI50
  GI50: 35.7 µM
[16]; [39]
  CC50: > 50 µM
[16]; read-out: TGI
  TGI: > 50 µM
[16]; read-out: pGI50 (converted)
  GI50: 35.5 µM
[16]; [40]
  CC50: > 50.1 µM
[16]; read-out: pTGI (converted)
  TGI: > 50.1 µM
[17]
  growth at 0.005 µM: 98%
[18]; read-out: GI50
  GI50: 1.72 µM
[18]; [39]
  CC50: 50 µM
[18]; read-out: TGI
  TGI: 12.3 µM
[18]; read-out: pGI50 (converted)
  GI50: 1.74 µM
[18]; [40]
  CC50: > 50.1 µM
[18]; read-out: pTGI (converted)
  TGI: 12.3 µM
[19]
  growth at 50 µM: -1%
[20]
  growth at 0.05 µM: 106%
[21]
  growth at 0.05 µM: 89%
[22]
  growth at 0.05 µM: 94%
[23]
  growth at 50 µM: 63%
[24]
  growth at 0.5 µM: 106%
[25]; read-out: GI50
  GI50: > 50 µM
[25]; [39]
  CC50: > 50 µM
[25]; read-out: TGI
  TGI: > 50 µM
[25]; read-out: pGI50 (converted)
  GI50: > 50.1 µM
[25]; [40]
  CC50: > 50.1 µM
[25]; read-out: pTGI (converted)
  TGI: > 50.1 µM
[26]
  growth at 5 µM: 54%
[27]
  growth at 5 µM: -5%
[28]
  growth at 0.05 µM: 82%
[29]
  growth at 5 µM: 37%
[30]
  growth at 50 µM: 41%
[31]
  growth at 0.5 µM: 78%
[32]
  growth at 5 µM: 63%
[33]
  growth at 0.5 µM: 94%
[34]; read-out: GI50
  GI50: 2.31 µM
[34]; [39]
  CC50: > 50 µM
[34]; read-out: TGI
  TGI: 22.1 µM
[34]; read-out: pGI50 (converted)
  GI50: 2.29 µM
[34]; [40]
  CC50: > 50.1 µM
[34]; read-out: pTGI (converted)
  TGI: 21.9 µM
[35]
  growth at 5 µM: 50%
[36]; read-out: GI50
  GI50: 40 µM
[36]; [39]
  CC50: > 50 µM
[36]; read-out: TGI
  TGI: > 50 µM
[36]; read-out: pGI50 (converted)
  GI50: 39.8 µM
[36]; [40]
  CC50: > 50.1 µM
[36]; read-out: pTGI (converted)
  TGI: > 50.1 µM
[37]
  growth at 0.5 µM: 77%
[38]; read-out: GI50
  GI50: 10.5 µM
[38]; [39]
  CC50: > 50 µM
[38]; read-out: TGI
  TGI: > 50 µM
[38]; read-out: pGI50 (converted)
  GI50: 10.5 µM
[38]; [40]
  CC50: > 50.1 µM
[38]; read-out: pTGI (converted)
  TGI: > 50.1 µM
